Experimental data published in ChEMBL document CHEMBL5252510, “A Novel Potent Oral Series of VEGFR2 Inhibitors Abrogate Tumor Growth by Inhibiting Angiogenesis” (J Med Chem, 2016).
Calls of active or inactive are those of the source. The calls are words filed in the database; no cut-off is given here.

Columns and labels:
[1] = target: T1, Vascular endothelial growth factor receptor 2 (Homo sapiens, UniProt P35968); experiment: Inhibition of human recombinant GST-fused VEGFR2 kinase domain transphosphorylation expressed in baculovirus expression system using poly-Glu-Tyr (4:1) as substrate measured after 10 mins in presence of gamma-[33P]-ATP by scintillation counting analysis
B16-BL6 [2] = experiment: Antitumor activity against mouse B16-BL6 cells implanted in C57BL/6jNpa mouse assessed as primary tumor growth inhibition by measuring T/C ratio at 1 mg/kg, po qd started on day 7 post implantation measured after 21 days; settings: time 7-21 day
[3] = target: T1, Vascular endothelial growth factor receptor 2; experiment: Inhibition of VEGF-induced human VEGFR2 autophosphorylation expressed in HUVEC cells measured after 2 hrs by chemiluminescence assay; format: cell-based
[4] = target: Insulin-like growth factor 1 receptor (Homo sapiens, UniProt P08069); experiment: Inhibition of IGF1R (unknown origin) autophosphorylation expressed in […] by ELISA-based assay; format: cell-based
Outline: (§1)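 Cells were stimulated with the respective ligand. Receptor tyrosine kinase autophosphorylation in the presence of compound was quantified by ELISA.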

[5] = target: T2, Proto-oncogene tyrosine-protein kinase receptor Ret (Homo sapiens, UniProt P07949); experiment: Inhibition of human recombinant GST-fused RET expressed in baculovirus expression system using poly-Glu-Tyr (4:1) as substrate measured after 10 mins in presence of gamma-[33P]-ATP by scintillation counting analysis
Outline: (§2)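 GST-fused kinase domains were expressed in baculovirus and purified on glutathione-Sepharose. 10 min at ambient temperature, stopped with EDTA. Filter binding and scintillation counting. IC50 by linear regression of percent inhibition.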

[6] = target: Serine/threonine-protein kinase B-raf (Homo sapiens) (UniProt P15056); experiment: Inhibition of human recombinant GST-fused BRAF expressed in baculovirus expression system using poly-Glu-Tyr (4:1) as substrate measured after 10 mins in presence of gamma-[33P]-ATP by scintillation counting analysis; outline: as §2
[7] = target: T1, Vascular endothelial growth factor receptor 2; experiment: Inhibition of VEGF-induced human VEGFR2 autophosphorylation transfected in CHO cells measured after 2 hrs by chemiluminescence assay; format: cell-based
[8] = Dose normalized Cmax in OFA rat at 3 mg/kg, po measured upto 24 hrs by HPLC/UV analysis; format: ADME, organism-based; settings: in vivo
Outline: (§3)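 Female OFA rats, femoral artery/vein catheterized and recovered 96 h. Oral gavage of a micronized suspension in 0.5 % carboxymethyl cellulose at 25 or 3 mg/kg. Bioavailability taken against femoral-vein iv dosing. Plasma sampled 5 min–24 h (9 time points).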

[9] = target: Platelet-derived growth factor receptor beta (Homo sapiens, UniProt P09619); experiment: Inhibition of PDGFR (unknown origin) autophosphorylation expressed in mouse BALB/3T3 clone A31 cells by ELISA-based assay; format: cell-based; outline: as §1
Bcr/Abl fusion protein = Bcr/Abl fusion protein (Homo sapiens, UniProt P00519); experiment: Inhibition of BCR-ABL (unknown origin) autophosphorylation expressed in mouse 32D cells by ELISA-based assay; format: cell-based; outline: as §1
[10] = target: Epidermal growth factor receptor (Homo sapiens, UniProt P00533); experiment: Inhibition of EGFR (unknown origin) autophosphorylation expressed in human A-431 cells by ELISA-based assay; format: cell-based; outline: as §1
[11] = Half life in OFA rat at 3 mg/kg, po measured upto 24 hrs by HPLC/UV analysis; format: ADME, organism-based; settings: in vivo; outline: as §3
[12] = target: Receptor tyrosine-protein kinase erbB-2 (Homo sapiens, UniProt P04626); experiment: Inhibition of ERBB2 (unknown origin) autophosphorylation expressed in human BT-474 cells by ELISA-based assay; format: cell-based; outline: as §1
[13] = target: Mast/stem cell growth factor receptor Kit (Homo sapiens, UniProt P10721); experiment: Inhibition of human recombinant GST-fused c-KIT expressed in baculovirus expression system using poly-Glu-Tyr (4:1) as substrate measured after 10 mins in presence of gamma-[33P]-ATP by scintillation counting analysis; outline: as §2
[14] = Tmax in OFA rat at 3 mg/kg, po measured upto 24 hrs by HPLC/UV analysis; format: ADME, organism-based; settings: in vivo; outline: as §3
[15] = target: T2, Proto-oncogene tyrosine-protein kinase receptor Ret; experiment: Inhibition of RET (unknown origin) autophosphorylation expressed in mouse NIH3T3 cells by ELISA-based assay; format: cell-based; outline: as §1
[16] = Half life in Sprague-Dawley rat at 50 mg/kg, po measured upto 24 hrs by HPLC/UV analysis; format: ADME, organism-based; settings: in vivo
Outline: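 Female Sprague Dawley rats, 8 weeks old, catheterized. Oral suspension in 0.5 % carboxymethyl cellulose at 50 mg/kg, n=3. Bioavailability taken against 3 mg/kg iv. Plasma sampled 5 min–24 h. Cmax and AUC(0–∞) dose-normalized.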

B16-BL6 [17] = experiment: Antitumor activity against mouse B16-BL6 cells implanted in C57BL/6jNpa mouse assessed as reduction in TIE-2 levels metastases lysate of at 3 mg/kg, po qd administered started on day 7 post implantation measured after 21 days by ELISA analysis; format: functional, organism-based; settings: time 7-21 day
Outline: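 Female C57BL/6JNpa mice, 50000 B16/BL6 cells intradermally in both ear pinnae; primary tumor area (mm²) imaged days 7, 14, 21; randomized day 7 into groups of 5-6, oral dosing in PEG200 or PEG300 vehicle daily (or every 2 days) for 14 days; day 21 cervical lymph nodes weighed, metastasis lysates assayed for TIE-2 by ELISA; T/C ratios.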

[18] = Antitumor activity against rat BN472 cell implanted in Brown-Norway rat assessed as tumor growth inhibition by measuring T/C ratio at 3 mg/kg, po qd measured upto 14 days; format: functional; settings: time <= 14 day
Outline: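 Female Brown-Norway rats (160-180 g) given 3 mm³ BN472 tumor fragments in mammary fat pads; at about 200 mm², randomized into groups of 7-8 and dosed orally with compound or PEG300 vehicle over 14 days; tumor growth followed, T/C computed; significance by 2-way RM-ANOVA.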

[19] = Volume of distribution at steady state in OFA rat at 2.5 mg/kg, iv measured upto 24 hrs by HPLC/UV analysis; format: ADME, organism-based; settings: in vivo, read-out: Vdss
Outline: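 Female OFA rats with femoral artery and vein catheters, 96 h recovery. IV into femoral vein: 2.5 mg/kg in ethanol/dimethylisosorbide/PEG400/D5W (10/15/35/40) or 1 mg/kg in NMP/PEG200 (30:70). Plasma sampled at 5, 15, 30 min, 1, 2, 4, 6, 8, 24 h; drug measured by HPLC (UV or MS-MS stated); parameters dose normalized, n=2-4.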

[20] = Half-life in OFA rat at 2.5 mg/kg, iv measured upto 24 hrs by HPLC/UV analysis; format: ADME, organism-based; settings: in vivo
Outline: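 Catheters were placed in the femoral artery and vein of female OFA rats, followed by 96 h recovery. IV doses went into the femoral vein: 2.5 mg/kg in ethanol/dimethylisosorbide/PEG400/5 % glucose (10/15/35/40), or 1 mg/kg in NMP/PEG200 (30:70). Plasma samples at 5, 15, 30 min and 1, 2, 4, 6, 8, 24 h. Parameters reported over 24 h. n=2–4.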

[21] = Dose normalized AUC(0 to infinity) in OFA rat at 25 mg/kg, po measured upto 24 hrs by HPLC/UV analysis; format: ADME, organism-based; settings: in vivo; outline: as §3
[22] = Half life in OFA rat at 25 mg/kg, po measured upto 24 hrs by HPLC/UV analysis; format: ADME, organism-based; settings: in vivo; outline: as §3
[23] = Dose normalized Cmax in OFA rat at 25 mg/kg, po measured upto 24 hrs by HPLC/UV analysis; format: ADME, organism-based; settings: in vivo; outline: as §3

Row | IC50 [1] | IC50 [3] | IC50 [4] | inhibition [5] | inhibition [6] | IC50 [7] | IC50 [9] | IC50 (Bcr/Abl fusion protein) | IC50 [10] | IC50 [12] | IC50 [13] | IC50 [15] | half-life [16] | SMILES | Activity (B16-BL6 [17]) | T/C [18] | also measured
1 | 2.7 nM | 3 nM | > 500 nM | Active | Active | 4.6 nM | 30 nM | > 500 nM | > 500 nM | > 500 nM | > 2000 nM | 30 nM | – | O=C(Nc1cccc(C(F)(F)F)c1)c1cccc2cc(Oc3cc(CO)ncn3)ccc12 [BFH-772] | – | – | T/C (B16-BL6 [2]): 0.73; Cmax/dose [8]: 1570 nM; half-life [11]: 4.1 h; Tmax [14]: 2 h
2 | – | – | – | – | – | – | – | – | – | – | – | – | 4.5 h | Nc1nccc(Oc2ccc3c(C(=O)Nc4ccc(F)c(C(F)(F)F)c4)cccc3c2)n1 | Active | 5.6 | –
3 | 9 nM | 2.9 nM | > 500 nM | Active | Active | 4.2 nM | 30 nM | > 500 nM | > 500 nM | > 500 nM | > 10000 nM | 30 nM | – | Nc1nccc(Oc2ccc3c(C(=O)Nc4cccc(C(F)(F)F)c4)cccc3c2)n1 | Active | 35.5 | Vd [19]: 1.3 L/kg; half-life [20]: 2 h; AUC/dose [21]: 1.22 µmol·h/L; half-life [22]: 2 h; Cmax/dose [23]: 280 nM
4 | – | – | – | – | – | – | – | – | – | – | – | – | 10.1 h | Nc1cc(Oc2ccc3c(C(=O)Nc4cccc(C(F)(F)F)c4)cccc3c2)ncn1 | – | – | –
